Data: PMC3135177 (Organic & biomolecular chemistry, 2010)

Experiments:
SirT1 [1] = target: T1, SirT1 (Homo sapiens, UniProt Q96EB6); details: NAD+ as substrate on SIRT1; cited from earlier work
T1 sequence (Q96EB6 1-747): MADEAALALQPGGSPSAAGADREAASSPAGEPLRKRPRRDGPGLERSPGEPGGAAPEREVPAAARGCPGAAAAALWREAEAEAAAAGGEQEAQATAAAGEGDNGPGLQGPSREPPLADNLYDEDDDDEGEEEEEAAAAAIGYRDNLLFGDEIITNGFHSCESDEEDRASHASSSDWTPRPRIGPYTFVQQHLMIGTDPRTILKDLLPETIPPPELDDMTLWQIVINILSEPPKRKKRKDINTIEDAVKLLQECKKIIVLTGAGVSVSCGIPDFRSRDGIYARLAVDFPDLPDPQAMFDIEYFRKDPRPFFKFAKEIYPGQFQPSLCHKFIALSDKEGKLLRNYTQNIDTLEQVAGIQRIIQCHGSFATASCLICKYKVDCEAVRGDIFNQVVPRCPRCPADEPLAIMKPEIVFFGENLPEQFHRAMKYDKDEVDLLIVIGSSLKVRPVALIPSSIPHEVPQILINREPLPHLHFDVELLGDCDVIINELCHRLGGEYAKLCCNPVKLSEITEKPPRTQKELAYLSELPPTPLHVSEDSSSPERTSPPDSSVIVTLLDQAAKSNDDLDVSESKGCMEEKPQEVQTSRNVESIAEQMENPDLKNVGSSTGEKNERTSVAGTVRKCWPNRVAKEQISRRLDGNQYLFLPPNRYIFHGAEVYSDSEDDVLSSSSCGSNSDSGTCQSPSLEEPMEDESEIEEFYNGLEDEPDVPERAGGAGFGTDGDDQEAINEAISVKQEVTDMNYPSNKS

SirT1 [2] = target: T1, SirT1; assay: Inhibition of sirtuin-catalyzed deacetylation, SirT1; assay type: biochemical
How it was run: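 Purified SirT1 was incubated with NAD+, the test compound and an acetylated peptide substrate at 37 °C for 30–60 min. Activity was expressed as percent remaining, with uninhibited set at 100%, and plotted against log[test compound] in nM. IC50 came from a fit to v(%) = v(%)I − [v(%)I(10^x)/(10^x + IC50)].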

Af2Sir2 = target: T2, Af2Sir2 (Archaeoglobus fulgidus, UniProt O30124); assay: Inhibition of sirtuin-catalyzed deacetylation, Af2Sir2; assay type: biochemical
T2 sequence (O30124 1-253): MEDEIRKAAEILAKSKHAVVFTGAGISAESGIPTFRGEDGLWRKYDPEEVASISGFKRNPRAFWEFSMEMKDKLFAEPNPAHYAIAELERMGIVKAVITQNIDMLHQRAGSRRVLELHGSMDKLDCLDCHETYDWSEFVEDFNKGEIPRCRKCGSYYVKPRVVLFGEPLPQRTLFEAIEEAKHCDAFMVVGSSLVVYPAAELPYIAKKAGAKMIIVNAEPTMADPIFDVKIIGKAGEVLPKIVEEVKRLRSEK

SirT2 = target: T3, SirT2 (Homo sapiens, UniProt Q8IXJ6); assay: Inhibition of sirtuin-catalyzed deacetylation, SirT2; assay type: biochemical
T3 sequence (Q8IXJ6 1-389): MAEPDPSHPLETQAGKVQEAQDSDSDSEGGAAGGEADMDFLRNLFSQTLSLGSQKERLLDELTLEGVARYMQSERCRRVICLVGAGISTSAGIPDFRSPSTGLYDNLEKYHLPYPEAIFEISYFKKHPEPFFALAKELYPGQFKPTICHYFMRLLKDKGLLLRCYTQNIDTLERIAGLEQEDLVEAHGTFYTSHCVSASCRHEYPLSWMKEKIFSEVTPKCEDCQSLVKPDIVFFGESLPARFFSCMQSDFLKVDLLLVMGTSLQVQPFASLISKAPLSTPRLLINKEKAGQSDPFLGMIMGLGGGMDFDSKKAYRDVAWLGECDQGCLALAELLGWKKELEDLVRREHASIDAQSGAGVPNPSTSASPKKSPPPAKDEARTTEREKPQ

Yeast Sir2 = Yeast Sir2 (Saccharomyces cerevisiae, UniProt P06700); assay: Inhibition of sirtuin-catalyzed deacetylation, yeast Sir2; assay type: biochemical
Yeast Sir2, sequence (P06700 whole entry): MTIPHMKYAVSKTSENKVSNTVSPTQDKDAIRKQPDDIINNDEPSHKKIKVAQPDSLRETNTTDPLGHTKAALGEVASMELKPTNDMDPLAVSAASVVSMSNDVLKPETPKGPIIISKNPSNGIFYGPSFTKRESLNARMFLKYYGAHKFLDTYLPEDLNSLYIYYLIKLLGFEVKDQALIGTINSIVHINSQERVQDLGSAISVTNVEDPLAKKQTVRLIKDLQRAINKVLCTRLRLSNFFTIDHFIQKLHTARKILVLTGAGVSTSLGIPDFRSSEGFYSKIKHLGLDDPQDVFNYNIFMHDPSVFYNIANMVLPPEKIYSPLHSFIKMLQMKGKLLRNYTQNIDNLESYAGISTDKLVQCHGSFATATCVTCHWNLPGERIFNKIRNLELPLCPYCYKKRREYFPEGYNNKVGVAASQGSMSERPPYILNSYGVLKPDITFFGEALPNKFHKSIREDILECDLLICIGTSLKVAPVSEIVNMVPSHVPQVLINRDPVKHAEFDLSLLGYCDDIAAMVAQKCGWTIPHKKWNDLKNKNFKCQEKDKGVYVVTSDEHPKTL

| SMILES | Km (SirT1 [1]) [µM] | IC50 (SirT1 [2]) [µM] | Ki (SirT1 [2]) [nM] | IC50 (Af2Sir2) [µM] | IC50 (SirT2) [µM] | IC50 (Yeast Sir2) [µM] |
| --- | --- | --- | --- | --- | --- | --- |
| NC(=O)c1ccc[n+]([C@@H]2O[C@H](COP(=O)([O-])OP(=O)(O)OC[C@H]3O[C@@H](n4cnc5c(N)ncnc54)[C@H](O)[C@@H]3O)[C@@H](O)[C@H]2O)c1 [NAD^+] | 165 |  |  |  |  |  |
| COC(=O)[C@H](C)NC(=O)[C@H](C)NC(=O)[C@H](CCCCNC(C)=S)NC(=O)c1ccc([N+](=O)[O-])cc1 [compound 1, N^α-4-nitrobenzoyl-N^ε-thioacetyl-lysinyl-alaninyl-alanine methyl ester] |  | 6.5 ± 1 | 611 | 131 ± 26 | 13.1 ± 0.54 | 19.5 ± 5.8 |
